The text below walks through data of paper PMC8189251 (ACS chemical biology, 2021).

One may read the IC50 as the concentration that inhibits the measured activity by half.

For one assay, the system named is U2 snRNP. As to conditions: bypassed by an ATP-dependent rearrangement; cited from earlier work.
For assay [1], the target named is T1, SF3B (Homo sapiens, UniProt O75533+Q7RTV0). Type of assay: biochemical. As to conditions: for splicing efficiency, first incubation at 30°C compared to 4°C before excess iHB: 1 μM inhibitor, then 100 μM iHB.
Assay [2] has as its target T1, SF3B. To be noted: cited from earlier work; for splicing products with inhibitor alone: 1 μM inhibitor alone in in vitro splicing reaction.
The subject of the next assay is U2 snRNA. Nature of the assay: RNase H cleavage analysis of U2 snRNA accessibility in nuclear extract. It counts as biochemical, human. As to conditions: 1 μM, 10 minutes at 30°C. The essentials:
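HeLa nuclear extract (40%), ATP-depleted 10 min at 30°C, in 60 mM potassium glutamate, 2 mM Mg acetate, 0.1 mg/mL tRNA, ±2 mM ATP, with test compound or DMSO, 10 min, 30°C. Oligos against U2 nt 24–38 or 32–46 (5 μM) were added for 15 min for endogenous RNase H cleavage, then DNase-removed. Read-out: primer extension (³²P primer, U2 97–117; MMLV RT, 53°C, 30 min), denaturing gel, phosphorimaging.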

Regarding `CC[C@H](O)[C@@H](C)[C@H]1O[C@@H]1C[C@@](C)(O)/C=C/C=C(\C)[C@H]1OC(=O)C[C@H](O)CC[C@@](C)(O)[C@@H](OC(=O)N2CCN(C3CCCCCC3)CC2)/C=C/[C@@H]1C` [E7107], the “effect on U2 snRNPs ability to engage an oligo containing the branch sequence” value in the assay on U2 snRNP is recorded as “inhibits”.

Regarding `CO[C@]1(C)C[C@@]2(CO2)[C@H](O)[C@@H](/C=C/C(C)=C/C[C@@H]2O[C@H](C)[C@H](NC(=O)/C=C\[C@H](C)OC(C)=O)C[C@@H]2C)O1` [SSA, spliceostatin A], the “splicing efficiency, inhibitor incubated before excess iHB competitor” value at SF3B [1] (1 μM inhibitor 10 min, then 100 μM iHB 10 min) is on record as “greatly reduced”. The “splicing products, inhibitor followed by DMSO” value on SF3B [1] (1 μM inhibitor 10 min, then DMSO 10 min, 4°C) is “no splicing products”. In addition, the “splicing efficiency, first incubation at 30°C compared to 4°C before excess iHB” value on SF3B [1] was “lower”. The off-rate result on SF3B [1] (inferred from order of addition, not direct binding) is “very slow”. The “splicing products with inhibitor alone” value at SF3B [2] is “not detected”. In addition, the “effect on ATP-dependent changes in U2 snRNA cleavage” value in the assay with U2 snRNA was “does not interfere”.

Take `CO[C@H]([C@@H](C)[C@H]1O[C@]1(C)C[C@H](C)/C=C/C=C(\C)[C@H]1O[C@@H](CC(=O)O)CC[C@@H]1C)[C@@H](C)O` [compound 1, herboxidiene]: on SF3B [1], the “splicing efficiency, first incubation at 30°C compared to 4°C before excess iHB” value is listed as “lower”. The “splicing products with inhibitor alone” value at SF3B [2] was “not detected”. For the same molecule, the IC50 on SF3B [2] (read-out: IC50 value for in vitro splicing, HeLa nuclear extract) was 0.3 µM.
